This is a sample that favours compounds with a hit; in the whole collection about 2.1% have one here.
SR-BI DiI inh: blocks mouse SR-BI lipid uptake from DiI-HDL; 0.96% of 320,000 active; Q61009; ldlA[mSR-BI] CHO cells, DiI-HDL uptake fluorescence, 3 h; inhibition, % at 12.5 µM;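 active = mean replicate inhibition of at least 70% and a set share of replicates each scoring 70 or more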;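 also: 0% = median of neutral control wells and 100% = median of positive control wells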
SR-BI uptake up: SR-BI HDL lipid transfer activation. CHO ldlA[mSR-BI] cells, DiI-HDL uptake fluorescence, 3 h; 100 = double the neutral-control signal. activation, % at 12.5 µM. 0.096% of 320,000 active. AID 504775;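 active = mean replicate activation of at least 60% and every replicate at or above 60%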;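 also: 0% = median plate neutral-control signal and 100% = twice that signal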
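Assay system: CHO ldlA[mSR-BI] cells, LDL receptor-null, SR-BI overexpressing; medium: Ham's F12 with 0.5% BSA, HEPES 25 mM, pH 7.4; also added: DiI-HDL 10 µg/mL; timing: 3 h uptake period with compound, 37 °C; signal: DiI fluorescence, bottom read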
CDK5 inh: blocks human CDK5/p35 kinase activity; AID 488839; Q00535+Q15078; Recombinant CDK5/p35, ADP-Glo luminescence, 60 min; 0.01% of 330,000 active; inhibition, % at 10 µM;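 active = highest replicate inhibition of at least 50% and at least 75% of replicates reaching 50%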;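 also: plate controls were DMSO neutral control for no effect and GW8510 at 10 µM for full effect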
dFosB act: mouse delta FosB homodimer activation; P13346; purified delta FosB, TAMRA-CDK5 oligo fluorescence polarization; percent of positive-control signal above neutral wells; activation, % at 25 µM; 0.99% of 340,000 active; AID 493131;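 active = mean activation above about 17%, with every replicate also reaching it, limit read from the data, passing the limit was not always enough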
Target sequence (P13346 whole entry, looked up): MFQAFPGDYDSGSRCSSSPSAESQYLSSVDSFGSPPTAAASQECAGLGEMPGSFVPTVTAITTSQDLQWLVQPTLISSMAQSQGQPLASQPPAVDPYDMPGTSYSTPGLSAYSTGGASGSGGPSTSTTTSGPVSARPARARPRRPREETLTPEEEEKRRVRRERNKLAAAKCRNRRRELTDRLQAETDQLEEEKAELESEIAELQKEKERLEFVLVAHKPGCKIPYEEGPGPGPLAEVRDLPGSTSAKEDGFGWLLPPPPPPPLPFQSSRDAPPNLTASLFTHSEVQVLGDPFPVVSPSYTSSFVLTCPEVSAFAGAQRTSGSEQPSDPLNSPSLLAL
PKA-R1A activ: PKA-R1A complex activation; PKA-R1A dissociation, Cy5-IP20 fluorescence polarization; scaled: DMSO 0%, 113 µM cGMP 100%; activation, % at 11.4 µM; 0.083% of 340,000 active; AID 504707;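 active = percent activation above the mean of all tested compounds plus 3 SD, cut at about 19% in these data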;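 also: higher means more PKAc released from R1A so a rise in polarization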
PKA-R2B activ: activators of human PKA-R2B complex; P22694+P31323; PKA-R2B holoenzyme dissociation, Cy5-IP20 fluorescence polarization; R2B truncated from residue 108, S112A mutant; 0% DMSO only, 100% 113 µM cGMP; activation, % at 11.4 µM; 0.079% of 340,000 active;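 active = activation above a cutoff set at the mean over all compounds plus 3 SD, cut at about 18% in these data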;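 also: higher means more holoenzyme dissociation and a rise in polarization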
* hit, by the source's call.

Screening CC(C)N1CCN(Cc2cc3ccccc3[nH]2)CC1CCO (stereo not drawn) returned SR-BI DiI inh 4.8, SR-BI uptake up -4.8, CDK5 inh -0.2, dFosB act -3.5, PKA-R1A activ 6.9 and PKA-R2B activ -11.7.
Screening O=C(CN1C(=O)NC2(CCCCCC2)C1=O)Nc1ccc(Cl)cc1Cl returned SR-BI DiI inh 6.8, SR-BI uptake up -6.8, CDK5 inh 0.1, dFosB act 1.1, PKA-R1A activ 2.9 and PKA-R2B activ 4.0.
O=C(N/N=C/c1ccncc1)c1ccc(COc2cccc3cccnc23)cc1 was read as SR-BI DiI inh inconclusive, SR-BI uptake up -71.0, CDK5 inh -1.2, dFosB act -17.9, PKA-R1A activ -12.5 and PKA-R2B activ -6.1.
Screening CCOC(=O)/C=C/C(=O)Nc1ccc(S(=O)(=O)Nc2nccs2)cc1 returned SR-BI DiI inh 72.5*, SR-BI uptake up -72.5, CDK5 inh 1.2, dFosB act -1.6, PKA-R1A activ 0.3 and PKA-R2B activ -0.5.
Screening COc1cc(NC(=S)NC(=O)c2cc(C)cc(C)c2)ccc1NC(=O)c1cccs1 returned SR-BI DiI inh 57.4, SR-BI uptake up -57.4, CDK5 inh 4.4, dFosB act 2.8, PKA-R1A activ -1.3 and PKA-R2B activ 8.6.
`COc1ccc(-c2oc3ccccc3c2C#CC(C)(C)O)cc1` gave SR-BI DiI inh 79.4*, SR-BI uptake up -79.4, CDK5 inh -1.0, dFosB act -4.4, PKA-R1A activ -7.2 and PKA-R2B activ -6.6.
For Cc1c(OCC(=O)N2CCC(C(=O)NCCCC(=O)O)CC2)ccc2c1oc(=O)c1ccccc12 the results were SR-BI DiI inh -11.4, SR-BI uptake up 11.4, CDK5 inh 0.1, dFosB act -13.9, PKA-R1A activ -1.7 and PKA-R2B activ 4.5.
COCOCCn1cc(CN2CCS(=O)(=O)N(Cc3ccc(-c4ccc(OC)nc4)cc3)C(C(C)C)C2=O)nn1 (stereo not drawn) was read as PKA-R1A activ -9.8 and PKA-R2B activ 4.5.
Screening COc1ccc(-c2nn(-c3ccccc3)cc2C(=O)Nc2nccs2)cc1 returned SR-BI DiI inh 59.7, SR-BI uptake up -59.7, CDK5 inh -0.4, dFosB act -2.6, PKA-R1A activ -7.6 and PKA-R2B activ 7.8.
`COc1ccc(CN(C)C(=O)/C=C/c2ccc(S(=O)(=O)N3CCCCCC3)cc2)cc1` gave SR-BI DiI inh 35.1, SR-BI uptake up -35.1, CDK5 inh -1.3, dFosB act -7.0, PKA-R1A activ -0.6 and PKA-R2B activ -4.1.
For C/C(=N/NC(=O)CNC(=O)c1ccccn1)c1ccc([N+](=O)[O-])cc1 the results were SR-BI DiI inh 80.2*, SR-BI uptake up -80.2, CDK5 inh -0.6, dFosB act -1.1, PKA-R1A activ -2.1 and PKA-R2B activ 5.1.
`O=C(Cc1ccc(NC(=O)C2CCN(C(=O)C3CC3)CC2)cc1)Nc1ccc(C(=O)N2CCOCC2)cc1` gave SR-BI DiI inh -31.0, SR-BI uptake up 31.0, CDK5 inh 0.1, dFosB act -4.5, PKA-R1A activ -9.5 and PKA-R2B activ -4.4.
Screening N=c1c2c(ncn1CCCO)Oc1c(ccc3ccccc13)C2c1ccccc1 (stereo not drawn) returned SR-BI DiI inh -11.6, SR-BI uptake up 11.6, CDK5 inh -0.2, dFosB act -13.0, PKA-R1A activ -10.3 and PKA-R2B activ -10.8.
`COc1ccc(OC)c(NC(=O)C(=O)c2cn(CC(=O)N3CCCC3)c3ccccc23)c1` gave SR-BI DiI inh 80.5*, SR-BI uptake up -80.5, CDK5 inh 1.3, dFosB act 2.2, PKA-R1A activ -15.6 and PKA-R2B activ 2.0.
CC1=C/C(=N\OS(=O)(=O)c2ccccc2)C(C(C)C)=CC1=O was read as SR-BI DiI inh 82.8*, SR-BI uptake up -82.8, CDK5 inh -1.0, dFosB act -6.5, PKA-R1A activ 0.2 and PKA-R2B activ -8.5.
`COc1ccc(/C=C2\SC(=S)N(CCC(=O)Nc3cccc(O)c3)C2=O)cc1` gave SR-BI DiI inh 25.1, SR-BI uptake up -25.1, CDK5 inh 0.3, dFosB act 24.7*, PKA-R1A activ -9.6 and PKA-R2B activ -7.9.

Screening data (PubChem)
